Thrombin inh = thrombin (human) inhibition; actives 0.26% (n = 220,000); inhibition, % at 5 µM; alpha-thrombin, Boc-VPR-AMC fluorogenic substrate cleavage;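 active = inhibition at or above 40%; inactive = inhibition below 40%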;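 also: 0% = enzyme with no compound and 100% = wells without enzyme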
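Material: human alpha-thrombin protein. Incubation: reaction at ambient temperature. Technique: fluorescence of released AMC, ex 355 nm, em 460 nm. Control set: no-compound enzyme wells and no-enzyme blanks. Also added: Boc-VPR-AMC substrate, 15 µM final. Buffer or medium: pH 7.5 Tris (50 mM) with NaCl 150 mM, Tween 20 0.05%.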
FXIIa inh 1536 = inhibitors of human coagulation factor XIIa. actives 0.3% (n = 220,000). inhibition, % at 5 µM. purified FXIIa, Boc-QGR-AMC fluorogenic substrate, 2 h. AID 800; in the data active = inhibition above about 40%;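 also: 0% = enzyme with no compound and 100% = blank without enzyme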
hK5 inh = blocks human kallikrein 5 protease activity | inhibition, % at 5 µM | actives 0.59% (n = 210,000) | Q9Y337 | recombinant hK5, fluorogenic AMC substrate cleavage;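 active = inhibition of 40% or more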;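 also: 0% = enzyme controls without compound and 100% = no-enzyme blanks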
Target sequence (Q9Y337 67-293 limits assumed): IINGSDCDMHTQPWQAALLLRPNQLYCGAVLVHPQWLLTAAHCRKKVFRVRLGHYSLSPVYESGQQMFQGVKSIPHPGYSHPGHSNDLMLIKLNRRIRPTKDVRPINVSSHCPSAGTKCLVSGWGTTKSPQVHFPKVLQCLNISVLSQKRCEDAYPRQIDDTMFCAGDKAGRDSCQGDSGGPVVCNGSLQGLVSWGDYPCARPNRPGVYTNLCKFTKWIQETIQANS
FXIa inh = factor XIa (human) inhibition; P03951; AID 798; purified FXIa, Boc-Glu-Ala-Arg-AMC fluorogenic substrate; inhibition, % at 5 µM; actives 0.14% (n = 220,000);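 active = inhibition of at least 40%; inactive = inhibition below 40%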;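 also: fluorescence of freed AMC excited at 355 nm; 0% = enzyme without compound and 100% = no enzyme blank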
* marks the source's active call; other numbers are inactive results; · = no result shown. An excerpt weighted towards active compounds, which were near 1% of everything screened.

SMILES | Thrombin inh | FXIIa inh 1536 | hK5 inh | FXIa inh
Cc1ccc(C2C=C(c3ccccc3)Nc3nc(N4C(=O)CCC4=O)nn32)cc1 (stereo not given) | 48* | 6 | 0 | 2
NNC(=O)CN1C(=O)Nc2ccc(Br)cc2C1c1ccccc1 (stereo not given) | 55* | 24 | 42* | 7
N#CC1=C(N)C(C#N)(C#N)[C@H](c2ccoc2)[C@H]2CN(Cc3ccccc3)CC=C12 | 20 | 29 | 112* | 7
O=C(CSc1nc2ccccc2c(=O)[nH]1)c1ccccc1 | 5 | 15 | -7 | 10
O=C(c1cc2ccccc2[nH]1)N1CCOCC1 | 48* | 18 | 29 | 9
COc1ccc(C2=NNC(c3ccco3)=Nc3ccc(F)cc32)cc1 | -1 | 4 | -4 | -6
COc1ccc(C2CC2/C(C)=N/OC(=O)C2CC2)cc1 (stereo not given) | -3 | 3 | -4 | -2
Cn1c(/C(C#N)=C/C2CC=CCC2)nc2ccccc21 (stereo not given) | 7 | 6 | 47* | 3
c1ccc(CCN=C2CCCc3c2[nH]c2ccccc32)cc1 | -2 | 1 | 1 | 2
CCN1C(=O)CCC(C(=O)O)C1c1ccc(OC)cc1 (stereo not given) | -2 | 6 | 1 | -3
Cc1csc(NC(=O)C(CC(C)C)NS(=O)(=O)c2ccc3c(c2)oc(=O)n3C)n1 (stereo not given) | 8 | 107* | 55* | 7
CC(=O)NC(CC(=O)OCC(=O)c1c(N)n(C)c(=O)n(C)c1=O)c1ccccc1 (stereo not given) | -4 | 40* | 15 | 34
N/C(Cc1ccccc1Sc1ccccc1)=N\O | -9 | 10 | -18 | 5
O=P(O)(O)COc1ccccc1P(=O)(c1ccccc1)c1ccccc1 | 3 | 11 | 2 | 2
CCOC(=O)CCC(=O)NCc1ccc2c(c1)cc(C)n2C | 5 | 16 | 54* | -2
CC(=O)c1cccc(NC(=O)c2csc(-n3nc(C)cc3C(F)(F)F)n2)c1 | 19 | 21 | 56* | 11
Cc1ccc(NCc2cccnc2)c(Br)c1 | 13 | 19 | 47* | 13
CSc1ccc(NC(=O)Nc2ccc(C(=O)NCC(=O)O)cc2)cc1 | -8 | 2 | 64* | -2
Cc1nn2c(CN(C(=O)CN3CCOCC3)c3ccccc3)nnc2c2ccccc12 | 10 | 42* | 30 | 26
Cc1oc(-c2ccccc2)nc1Cn1cccc1C1=NC(c2ccccc2)CO1 (stereo not given) | 14 | 3 | 101* | 0
CCCCOc1ccc(/C(O)=C2/C(=O)C(=O)N(Cc3cccnc3)C2c2ccncc2)c(C)c1 (stereo not given) | 1 | 10 | -9 | 6
Clc1ccc(Cn2ncc3c(N4CCCCC4)ncnc32)cc1 | -1 | 10 | -4 | 7
O=C1C=C(NNC(=O)c2cccnc2)CC(c2ccco2)C1 (stereo not given) | 2 | 9 | 0 | -3
O=C(c1cnn(C(=O)c2ccc(O)cc2)c1)c1ccccc1O | 12 | 18 | 42* | 2
CC(=O)Nc1ccc(NC(=O)CN(c2cc(Cl)ccc2Cl)S(C)(=O)=O)cc1 | -5 | 3 | · | 0
SMILES | Thrombin inh | FXIIa inh 1536 | hK5 inh | FXIa inh
CC(=O)c1ccc(NC(=O)/C(Cl)=C/c2ccccc2)cc1 | 19 | 33 | 34 | 57*
COC(=O)C1CCN(C(=O)Nc2ccccc2)CC1 | -14 | · | -4 | -8
CN(Cc1cc2ccccc2[nH]c1=O)S(=O)(=O)c1ccccc1 | 5 | 3 | -11 | 2
CC(C)CN1CCC(CN(C)Cc2nc(-c3cnccn3)no2)CC1 | -4 | 4 | -7 | -3
CCOC(=O)c1c(C)nc(-c2ccccc2)nc1NC(=O)CC | 34 | 20 | 58* | 11
COC(=O)c1c(C)[nH]c(C(C)=O)c1C | -3 | -10 | 11 | -18
CC(C)C(OC(=O)c1cccs1)C(=O)NCc1ccc2c(c1)OCO2 (stereo not given) | -5 | 57* | 24 | 31
N/C(=N\OC(=O)c1ccc(Cl)c(Cl)c1)c1ccccn1 | 9 | 18 | 8 | -2
COc1ccc(OC)c(NC(=O)CC2C(=O)NCCN2C(=O)Nc2cccc(Cl)c2)c1 (stereo not given) | 23 | 45* | 31 | 10
COC(=O)c1ccc(COC(=O)CNS(=O)(=O)c2ccccc2)cc1 | 55* | 26 | 23 | 31
O=C(Nc1cccc(S(=O)(=O)N2CCOCC2)c1)c1ccc2ccccc2n1 | 0 | 7 | 3 | 2
COCCn1c(N)c(N(Cc2ccccc2)C(=O)C2CCCC2)c(=O)[nH]c1=O | -13 | 8 | 4 | 2
CCOc1ccc(N2C(=O)C3ON(c4ccccc4)C(c4cccs4)C3C2=O)cc1 (stereo not given) | 6 | 3 | -1 | -4
CCOC(=O)C(=O)Nc1nc(-c2ccccc2)c(-c2ccccc2)o1 | -7 | -1 | -4 | 0
O=C(NC1CCCc2ccccc21)C1CCN(S(=O)(=O)c2ccccc2F)CC1 (stereo not given) | 29 | 88* | 28 | 6
CCOC(=O)c1cccc(C(=O)Nc2nc3ccc(OC)cc3s2)n1 | -8 | 7 | -5 | 2
CN(Cc1ccon1)C(=O)CC1C(=O)NCCN1CC1CCCCC1 (stereo not given) | -2 | 28 | 35 | 60*
CCCC(=O)NC(=S)Nc1ccc(Cl)cn1 | 16 | 17 | 112* | 1

Bioassay records from PubChem BioAssay.
